# Source: publication PMC9080015 (RSC Advances, 2018)
# Like-named read-outs stand apart in the source and are kept apart here.
# Key:
# Type in all cases: biochemical
# [1] = target: T1, recombinant human CYP1B1 (Homo sapiens, UniProt Q16678); assay: EROD assay, recombinant human CYP1B1 inhibition; conditions: for IC50 ratio 1A1/1B1: selectivity for CYP1B1 over CYP1A1; for IC50 ratio 1A2/1B1: selectivity for CYP1B1 over CYP1A2
# T1 sequence (Q16678 1-543): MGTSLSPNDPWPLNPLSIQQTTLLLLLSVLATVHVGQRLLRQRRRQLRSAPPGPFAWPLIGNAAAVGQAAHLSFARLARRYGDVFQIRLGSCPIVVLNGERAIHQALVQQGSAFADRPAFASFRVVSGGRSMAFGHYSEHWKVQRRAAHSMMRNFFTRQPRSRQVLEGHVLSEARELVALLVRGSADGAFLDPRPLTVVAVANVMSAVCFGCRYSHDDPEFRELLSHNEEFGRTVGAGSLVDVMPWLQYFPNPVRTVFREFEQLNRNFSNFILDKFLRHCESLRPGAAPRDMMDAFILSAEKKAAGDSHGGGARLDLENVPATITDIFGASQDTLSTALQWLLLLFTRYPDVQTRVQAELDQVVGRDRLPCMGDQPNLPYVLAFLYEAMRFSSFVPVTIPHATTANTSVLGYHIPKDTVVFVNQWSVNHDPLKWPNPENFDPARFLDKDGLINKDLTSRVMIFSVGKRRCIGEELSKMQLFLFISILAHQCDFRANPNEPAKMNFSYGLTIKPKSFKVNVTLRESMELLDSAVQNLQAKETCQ
# [2] = target: T2, CYP1A1 (Homo sapiens, UniProt P04798); assay: EROD assay, recombinant human CYP1A1 inhibition
# T2 sequence (P04798 1-512): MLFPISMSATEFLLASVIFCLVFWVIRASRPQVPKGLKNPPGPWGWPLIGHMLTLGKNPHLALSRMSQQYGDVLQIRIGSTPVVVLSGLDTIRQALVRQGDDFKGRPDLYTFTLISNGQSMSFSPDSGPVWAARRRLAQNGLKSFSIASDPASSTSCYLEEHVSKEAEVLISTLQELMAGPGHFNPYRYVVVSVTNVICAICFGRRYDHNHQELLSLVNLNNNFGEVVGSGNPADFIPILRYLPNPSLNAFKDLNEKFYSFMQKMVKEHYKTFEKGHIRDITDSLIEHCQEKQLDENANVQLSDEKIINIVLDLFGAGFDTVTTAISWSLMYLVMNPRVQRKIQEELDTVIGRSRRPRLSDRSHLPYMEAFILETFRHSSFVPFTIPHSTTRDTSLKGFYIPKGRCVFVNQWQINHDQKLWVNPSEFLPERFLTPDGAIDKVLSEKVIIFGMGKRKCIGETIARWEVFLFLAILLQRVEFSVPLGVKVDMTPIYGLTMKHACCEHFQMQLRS
# In short: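 Supersomes with P450 reductase. Test compound is taken from 10 mM DMSO stock into Tris–HCl pH 7.4 (final DMSO <1% v/v), at several concentrations. Methanol stop. Resorufin fluorescence read at ex 544/em 590 nm. IC50 from nonlinear regression, log(inhibitor) vs normalized response, variable slope.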
# [3] = target: T3, CYP1A2 (Homo sapiens, UniProt P05177); assay: EROD assay, recombinant human CYP1A2 inhibition
# T3 sequence (P05177 2-516 limits assumed): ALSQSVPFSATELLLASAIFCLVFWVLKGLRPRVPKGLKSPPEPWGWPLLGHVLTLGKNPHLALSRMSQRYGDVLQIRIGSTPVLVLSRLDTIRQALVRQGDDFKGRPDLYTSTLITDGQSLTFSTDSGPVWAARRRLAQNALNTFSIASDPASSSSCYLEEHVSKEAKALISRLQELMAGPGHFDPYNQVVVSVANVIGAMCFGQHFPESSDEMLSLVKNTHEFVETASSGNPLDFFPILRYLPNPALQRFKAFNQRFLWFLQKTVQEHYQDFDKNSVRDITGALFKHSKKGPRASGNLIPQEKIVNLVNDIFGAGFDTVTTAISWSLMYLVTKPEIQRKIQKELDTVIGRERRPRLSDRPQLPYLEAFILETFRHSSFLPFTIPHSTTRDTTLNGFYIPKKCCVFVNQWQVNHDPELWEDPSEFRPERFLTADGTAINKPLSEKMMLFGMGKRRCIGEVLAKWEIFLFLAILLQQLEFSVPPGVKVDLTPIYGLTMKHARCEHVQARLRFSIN
# [4] = read-out: IC50 values (nM) 1B1, EROD assay, 20 fmol CYP1B1, 150 nM 7-ER, 37 °C, 35 min
compound,measurement,setting,value
2-Phenylbenzo[h]quinolin-4-ol [Compound 4a],IC50,[1]; [4],7.6 nM
same,IC50 ratio 1A1/1B1,[1],2.4
same,IC50 ratio 1A2/1B1,[1],19.3
same,IC50,"[2]; read-out: IC50 values (nM) 1A1, EROD assay, 10 fmol CYP1A1, 150 nM 7-ER, 37 °C, 15 min",18.5 nM
same,IC50,"[3]; read-out: IC50 values (nM) 1A2, EROD assay, 60 fmol CYP1A2, 150 nM 7-ER, 37 °C, 50 min",147 nM
"O=C1CC(c2ccccc2)Nc2c1ccc1ccccc21 (stereo not drawn) [Compound 1a, 2-Phenyl-2,3-dihydrobenzo[h]quinolin-4(1H)-one]",IC50,[1],131 nM
same,IC50 ratio 1A1/1B1,[1],3.1
same,IC50 ratio 1A2/1B1,[1],7.3
same,IC50,[2],405 nM
same,IC50,[3],953 nM
"COc1cc(C2CC(=O)c3ccc4ccccc4c3N2)cc(OC)c1OC (stereo not drawn) [Compound 1b, 2-(3,4,5-Trimethoxyphenyl)-2,3-dihydrobenzo[h]quinolin-4(1H)-one]",IC50,[1],20.2 nM
same,IC50 ratio 1A1/1B1,[1],2.2
same,IC50 ratio 1A2/1B1,[1],>247.5
same,IC50,[2],44.6 nM
same,IC50,[3],> 5000 nM
"O=C1CC(c2ccccc2F)Nc2c1ccc1ccccc21 (stereo not drawn) [Compound 1c, 2-(2-Fluorophenyl)-2,3-dihydrobenzo[h]quinolin-4(1H)-one]",IC50,[1],139 nM
same,IC50 ratio 1A1/1B1,[1],4.1
same,IC50 ratio 1A2/1B1,[1],7.9
same,IC50,[2],578 nM
same,IC50,[3],1100 nM
"O=C1CC(c2cccc(F)c2)Nc2c1ccc1ccccc21 (stereo not drawn) [Compound 1d, 2-(3-Fluorophenyl)-2,3-dihydrobenzo[h]quinolin-4(1H)-one]",IC50,[1],98.6 nM
same,IC50 ratio 1A1/1B1,[1],5.0
same,IC50 ratio 1A2/1B1,[1],10.6
same,IC50,[2],493 nM
same,IC50,[3],1050 nM
"O=C1c2ccc3ccccc3c2N[C@@H](c2ccccc2)[C@H]1O [Compound 2a, (2S,3R) 3-Hydroxy-2-phenyl-2,3-dihydrobenzo[h]quinolin-4(1H)-one]",IC50,[1],260 nM
same,IC50 ratio 1A1/1B1,[1],2.3
same,IC50 ratio 1A2/1B1,[1],5.4
same,IC50,[2],588 nM
same,IC50,[3],1410 nM
"COc1cc([C@@H]2Nc3c(ccc4ccccc34)C(=O)[C@@H]2O)cc(OC)c1OC [Compound 2b, (2S,3R) 3-Hydroxy-2-(3,4,5-trimethoxyphenyl)-2,3-dihydrobenzo[h]quinolin-4(1H)-one]",IC50,[1],303 nM
same,IC50 ratio 1A1/1B1,[1],3.8
same,IC50 ratio 1A2/1B1,[1],>16.5
same,IC50,[2],1160 nM
same,IC50,[3],> 5000 nM
"O=c1c(O)c(-c2ccccc2)[nH]c2c1ccc1ccccc12 [Compound 3a, 3-Hydroxy-2-phenylbenzo[h]quinolin-4(1H)-one]",IC50,[1],86.7 nM
same,IC50 ratio 1A1/1B1,[1],10.4
same,IC50 ratio 1A2/1B1,[1],>57.7
same,IC50,[2],898 nM
same,IC50,[3],> 5000 nM
"O=c1c(O)c(-c2ccccc2F)[nH]c2c1ccc1ccccc12 [Compound 3b, 2-(2-Fluorophenyl)-3-hydroxybenzo[h]quinolin-4(1H)-one]",IC50,[1],85.9 nM
same,IC50 ratio 1A1/1B1,[1],20.8
same,IC50 ratio 1A2/1B1,[1],>58.2
same,IC50,[2],1780 nM
same,IC50,[3],> 5000 nM
"O=c1c(O)c(-c2ccc(O)cc2)[nH]c2c1ccc1ccccc12 [Compound 3c, 3-Hydroxy-2-(4-hydroxyphenyl)benzo[h]quinolin-4(1H)-one]",IC50,[1],142 nM
same,IC50 ratio 1A1/1B1,[1],3.7
same,IC50 ratio 1A2/1B1,[1],>35.3
same,IC50,[2],525 nM
same,IC50,[3],> 5000 nM
"O=c1c(O)c(-c2ccc(F)cc2)[nH]c2c1ccc1ccccc12 [Compound 3d, 2-(4-Fluorophenyl)-3-hydroxybenzo[h]quinolin-4(1H)-one]",IC50,[1],93.3 nM
same,IC50 ratio 1A1/1B1,[1],3.6
same,IC50 ratio 1A2/1B1,[1],>53.6
same,IC50,[2],334 nM
same,IC50,[3],> 5000 nM
"O=c1cc(-c2ccccc2)[nH]c2c1ccc1ccccc12 [Compound 3e, 2-Phenylbenzo[h]quinolin-4(1H)-one]",IC50,[1],17.3 nM
same,IC50 ratio 1A1/1B1,[1],6.0
same,IC50 ratio 1A2/1B1,[1],27.9
same,IC50,[2],103 nM
same,IC50,[3],483 nM
"COc1cc(-c2ccccc2)nc2c1ccc1ccccc12 [Compound 4b, 4-Methoxy-2-phenylbenzo[h]quinoline]",IC50 values (nM) 1B1,"[1]; EROD assay, 20 fmol CYP1B1, 150 nM 7-ER, 37 °C, 35 min",no longer a CYP1 inhibitor
same,IC50,[1]; [4],> 5000 nM
same,IC50 at 15 min,"[2]; human, recombinant human CYP1A1 with P450 reductase (Supersomes), pH 7.4, probe 7-ethoxyresorufin (7-ER), 150 nM",> 5000 nM
same,IC50 at 50 min,"[3]; human, recombinant human CYP1A2 with P450 reductase (Supersomes), pH 7.4, probe 7-ethoxyresorufin (7-ER), 150 nM",> 5000 nM
"COc1cc2c(=O)cc(-c3ccccc3)[nH]c2c2c(OC)cccc12 [Compound 5a, 6,10-Dimethoxy-2-phenylbenzo[h]quinolin-4(1H)-one]",IC50,[1],16.6 nM
same,IC50 ratio 1A1/1B1,[1],0.8
same,IC50 ratio 1A2/1B1,[1],8.9
same,IC50,[2],12.6 nM
same,IC50,[3],148 nM
"COc1cc2c(=O)cc(-c3ccccc3F)[nH]c2c2c(OC)cccc12 [Compound 5b, 2-(2-Fluorophenyl)-6,10-dimethoxybenzo[h]quinolin-4(1H)-one]",IC50,[1],27.9 nM
same,IC50 ratio 1A1/1B1,[1],0.9
same,IC50 ratio 1A2/1B1,[1],6.2
same,IC50,[2],26.4 nM
same,IC50,[3],174 nM
"COc1cc2c(=O)cc(-c3cccc(F)c3)[nH]c2c2c(OC)cccc12 [Compound 5c, 2-(3-Fluorophenyl)-6,10-dimethoxybenzo[h]quinolin-4(1H)-one]",IC50,[1],7.8 nM
same,IC50 ratio 1A1/1B1,[1],5.0
same,IC50 ratio 1A2/1B1,[1],42.4
same,IC50,[2],39.3 nM
same,IC50,[3],331 nM
"COc1cc2c(=O)cc(-c3cccc(Cl)c3)[nH]c2c2c(OC)cccc12 [Compound 5d, 2-(3-Chlorophenyl)-6,10-dimethoxybenzo[h]quinolin-4(1H)-one]",IC50,[1],27.6 nM
same,IC50 ratio 1A1/1B1,[1],1.1
same,IC50 ratio 1A2/1B1,[1],3.1
same,IC50,[2],29.4 nM
same,IC50,[3],84.5 nM
"COc1cccc(-c2cc(=O)c3cc(OC)c4cccc(OC)c4c3[nH]2)c1 [Compound 5f, 6,10-Dimethoxy-2-(3-methoxyphenyl)benzo[h]quinolin-4(1H)-one]",IC50,[1],7.1 nM
same,IC50 ratio 1A1/1B1,[1],5.0
same,IC50 ratio 1A2/1B1,[1],26.8
same,IC50,[2],35.8 nM
same,IC50,[3],190 nM
"COc1cc2c(=O)cc(-c3ccc(F)cc3)[nH]c2c2c(OC)cccc12 [Compound 5g, 2-(4-Fluorophenyl)-6,10-dimethoxybenzo[h]quinolin-4(1H)-one]",IC50 ratio 1A1/1B1,[1],2.7
same,IC50 ratio 1A2/1B1,[1],540.3
same,IC50,[3],2110 nM
"COc1ccc(-c2cc(=O)c3cc(OC)c4cccc(OC)c4c3[nH]2)cc1 [Compound 5h, 6,10-Dimethoxy-2-(4-methoxyphenyl)benzo[h]quinolin-4(1H)-one]",IC50 ratio 1A1/1B1,[1],15.8
same,IC50 ratio 1A2/1B1,[1],>1219.5
same,IC50,[3],> 5000 nM
"COc1cc2c(=O)cc(-c3ccc(C(F)(F)F)cc3)[nH]c2c2c(OC)cccc12 [Compound 5i, 6,10-Dimethoxy-2-(4-(trifluoromethyl)phenyl)benzo[h]quinolin-4(1H)-one]",IC50,[1],34.4 nM
same,IC50 ratio 1A1/1B1,[1],8.7
same,IC50 ratio 1A2/1B1,[1],38.9
same,IC50,[2],300 nM
same,IC50,[3],1340 nM
"COc1cc(-c2cc(=O)c3cc(OC)c4cccc(OC)c4c3[nH]2)cc(OC)c1OC [Compound 5j, 6,10-Dimethoxy-2-(3,4,5-trimethoxyphenyl)benzo[h]quinolin-4(1H)-one]",IC50,[1],164 nM
same,IC50 ratio 1A1/1B1,[1],4.9
same,IC50 ratio 1A2/1B1,[1],>30.5
same,IC50,[2],809 nM
same,IC50,[3],> 5000 nM
